Test results from ChEMBL document CHEMBL4145609, “Cytotoxic Drimane Sesquiterpenoids Isolated from Perenniporia maackiae” (2018).
Structures can show the parent of a compound that is named as a salt. The source made the active and inactive calls. The calls are words filed in the database; no cut-off is given here.

Experiments:
Assay type in all cases: functional
ACHN = experiment: Cytotoxicity against human ACHN cells assessed as inhibition of cell proliferation measured after 72 hrs by sulforhodamine B assay
Procedure, shortened: (§1)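 Cells seeded at 2 × 10^3 cells/well and exposed to a range of concentrations for 72 h, with adriamycin as reference. Fixed in 10% trichloroacetic acid overnight at 4 °C, stained with 0.4% SRB for 1 h, washed with 1% acetic acid, dye solubilized in 10 mM Tris, absorbance read at 690 nm. GI50 taken from dose–response curves corrected for starting cell count; mean of triplicates.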

HCT-15 = experiment: Cytotoxicity against human HCT15 cells assessed as inhibition of cell proliferation measured after 72 hrs by sulforhodamine B assay; settings: for GI50: HCT-15, 72 h; procedure, shortened: as §1
MDA-MB-231 = experiment: Cytotoxicity against human MDA-MB-231 cells assessed as inhibition of cell proliferation measured after 72 hrs by sulforhodamine B assay; settings: for GI50: MDA-MB-231, 72 h; procedure, shortened: as §1
NCI-H23 = experiment: Cytotoxicity against human NCI-H23 cells assessed as inhibition of cell proliferation measured after 72 hrs by sulforhodamine B assay; settings: for GI50: NCI-H23, 72 h; procedure, shortened: as §1
NUGC-3 = experiment: Cytotoxicity against human NUGC3 cells assessed as inhibition of cell proliferation measured after 72 hrs by sulforhodamine B assay; settings: for GI50: NUGC-3, 72 h; procedure, shortened: as §1
PC-3 = experiment: Cytotoxicity against human PC3 cells assessed as inhibition of cell proliferation measured after 72 hrs by sulforhodamine B assay; settings: for GI50: PC-3, 72 h; procedure, shortened: as §1

Structure (SMILES)	GI50 (ACHN) [nM]	GI50 (HCT-15) [nM]	GI50 (MDA-MB-231) [nM]	GI50 (NCI-H23) [nM]	GI50 (NUGC-3) [nM]	GI50 (PC-3) [nM]	Activity (ACHN)	Activity (HCT-15)	Activity (MDA-MB-231)	Activity (NCI-H23)	Activity (NUGC-3)	Activity (PC-3)
CC1(C)CCC[C@@]2(C)[C@H]1C(=O)C=C1CO[C@@H](O)[C@@]12O	3600	5400	4000	4300	2300	4600	–	–	–	–	–	–
CO[C@@H]1C=C2CO[C@@H](O)[C@]2(O)[C@@]2(C)CCCC(C)(C)[C@H]12	–	–	–	–	–	–	inactive	inactive	inactive	inactive	inactive	inactive
CC(=O)O[C@@H]1C=C2CO[C@@H](O)[C@]2(O)[C@@]2(C)CC[C@H](O)C(C)(C)[C@H]12	–	–	–	–	–	–	inactive	inactive	inactive	inactive	inactive	inactive
C[C@]1(CO)CCC[C@@]2(C)[C@H]1[C@H](O)C=C1CO[C@@H](O)[C@@]12O	–	–	–	–	–	–	inactive	inactive	inactive	inactive	inactive	inactive
CC1(C)CCC[C@@]2(C)[C@H]1[C@@H](O)C=C1CO[C@@H](O)[C@@]12O	2000	1800	2300	2100	2400	6000	–	–	–	–	–	–
COc1cccc2c1C(=O)c1c(O)c3c(c(O)c1C2=O)C[C@@](O)(C(=O)CO)C[C@@H]3O[C@H]1C[C@H](N)[C@H](O)[C@H](C)O1 [DOXORUBICIN HYDROCHLORIDE]	70	50	70	80	70	90	–	–	–	–	–	–
CO[C@H]1C=C2CO[C@@H](O)[C@]2(O)[C@@]2(C)CCCC(C)(C)[C@H]12	1200	1600	1500	1400	1900	2000	–	–	–	–	–	–
